High-throughput results: PubChem BioAssay, several laboratories
Rows were chosen to be rich in hits. Some 2.1% of all compounds tested hit in one or more screens of this group.
TLR4-MyD88 BLA = inhibitors of human TLR4-MyD88 binding. 200,000 compounds, 0.18% hits. HeLa CL3-4 TLR4/MyD88 BLA complementation, FRET ratio. inhibition, % at 8.4 µM. O00206+Q99836; in the data active means inhibition above about 25%;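 further: 0% = vehicle and 100% = reference inhibitor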
NOD2-RIPK2 inh = inhibitors of human NOD2-RIPK2 interaction; CHO BLA complementation NOD2-RIPK2, CCF4 ratio; 360,000 compounds, 0.38% hits; O43353; inhibition, % at 4.98 µM; in the data active means inhibition above about 21%;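 further: 0% = vehicle only and 100% = reference blocker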
MC4R antag cAMP = blocks human MC4R cAMP signaling | P32245 | MC4R-expressing cells, MTII-stimulated cAMP, LANCE TR-FRET | inhibition, % at 6.5 µM | 360,000 compounds, 0.48% hits;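 active means inhibition above its plate's cutoff, the mean of tested wells on that plate plus 3 SD, cut at about 29% in these data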;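 further: 0% = Melanotan II alone and 100% = Melanotan II plus saturating MCL0020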
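Test system: U2OS cells stably expressing human melanocortin 4 receptor (MC4R); also added: Melanotan II challenge; compound: 6.5 µM single dose; timing: 30-min compound preincubation, 1-h Melanotan II challenge, 1-h detection, room temperature; signal: Eu-cAMP/anti-cAMP TR-FRET, emission 671 nm; repeats: one well per compound, no replicates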
MC4R ag barr = agonists of human melanocortin 4 receptor (MC4R) beta-arrestin | AID 540308 | activation, % at 8.9 µM | P32245 | U2OS MC4R beta-arrestin complementation, luminescence; percent of melanotan II response, DMSO zero | 360,000 compounds, 0.98% hits;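 active means activation above a per-plate cutoff, the mean activation of sample wells on that plate plus 3 SD, cut at about 8% in these data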
beta cell repl = inducers of beta-cell replication in MIN6 cells | MIN6 cells proliferation, ATPlite luminescence, 48 h; cells starved in 0.2% serum; 100% = growth in 10% serum | proliferation, % at 10 µM | 330,000 compounds, 0.29% hits | AID 2380;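 active means compounds whose signal lies at least 3.5 SD above the mean of all wells on their plate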;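 further: 0% = DMSO-treated cells in low-serum medium and 100% = 10% serum control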
TLR9-MyD88 inh = blocks human TLR9 binding to MyD88. AID 504734. Q9NR96+Q99836. inhibition, % at 4.98 µM. 340,000 compounds, 0.21% hits. CHO BLA complementation TLR9-MyD88, CCF4 FRET ratio;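 active means inhibition above the mean over all tested compounds plus 3 SD, cut at about 21% in these data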;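 further: 0% = DMSO only wells and 100% = clavulanate BLA inhibitor control wells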
MC4R barr conf = human MC4R beta-arrestin agonism confirmation. shares compounds with MC4R ag barr. U2OS MC4R beta-arrestin recruitment, luminescence; scaled DMSO 0%, Melanotan II 100%. activation, % at 8.9 µM. 2,400 compounds, 31% hits. AID 602192;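 active means mean activation across replicates above the hit cutoff set in the earlier primary screen, cut at about 8% in these data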
MOR-DOR barr ag = activates mu-delta opioid heterodimer, MC4R agonist counter-screen. shares compounds with MC4R ag barr. U2OS PathHunter beta-arrestin, beta-gal luminescence; percent of deltorphin B response, DMSO zero. activation, % at 9.2 µM. 2,400 compounds, 5.8% hits. AID 602194;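 active means mean activation across replicates exceeds the hit threshold derived in the earlier primary screen, cut at about 18% in these data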;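 further: 100% = deltorphin B at 0.9 µM final and 0% = DMSO alone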
Target sequence (P35372 whole entry, looked up): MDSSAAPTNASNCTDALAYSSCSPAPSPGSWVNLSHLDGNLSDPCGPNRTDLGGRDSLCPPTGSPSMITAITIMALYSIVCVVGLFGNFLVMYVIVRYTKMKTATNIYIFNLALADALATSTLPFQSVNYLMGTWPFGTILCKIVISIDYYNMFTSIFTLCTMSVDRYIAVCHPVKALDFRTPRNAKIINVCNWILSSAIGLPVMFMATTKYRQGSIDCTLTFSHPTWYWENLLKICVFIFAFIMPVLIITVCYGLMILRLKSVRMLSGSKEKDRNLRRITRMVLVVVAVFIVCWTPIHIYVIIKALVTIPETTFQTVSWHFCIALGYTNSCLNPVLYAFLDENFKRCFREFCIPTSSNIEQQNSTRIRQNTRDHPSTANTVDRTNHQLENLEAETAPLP
Target sequence (P41143 whole entry, looked up): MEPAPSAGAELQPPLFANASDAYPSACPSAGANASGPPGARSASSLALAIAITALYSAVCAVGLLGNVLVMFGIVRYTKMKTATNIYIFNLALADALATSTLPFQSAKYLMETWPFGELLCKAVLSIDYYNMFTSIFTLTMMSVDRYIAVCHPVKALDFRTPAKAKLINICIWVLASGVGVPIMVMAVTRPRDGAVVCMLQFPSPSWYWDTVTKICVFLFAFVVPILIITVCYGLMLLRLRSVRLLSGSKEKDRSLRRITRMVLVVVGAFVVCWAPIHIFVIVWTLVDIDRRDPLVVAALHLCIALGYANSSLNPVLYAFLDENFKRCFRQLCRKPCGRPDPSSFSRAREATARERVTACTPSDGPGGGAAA
Active calls of the source: *; . = no result shown.

SMILES	TLR4-MyD88 BLA	NOD2-RIPK2 inh	MC4R antag cAMP	MC4R ag barr	beta cell repl	TLR9-MyD88 inh	MC4R barr conf	MOR-DOR barr ag
CCCC(=O)Nc1ccc2c(c1)nc1n2CCN(C2CCCCC2)C1	-6	-14	-7	-2	-5	-1	.	.
O=C1OCCN1C(=O)[C@H]1[C@H](c2ccc(Cl)cc2)C(c2cccc(Cl)c2)=NN1c1ccccc1	2	15	10	2	-8	13	.	.
N#Cc1ccccc1NC(=O)c1ccc(-c2ccccc2Cl)o1	-7	-11	1	22*	3	-1	7	6
CN(Cc1ccccc1)C(=O)c1ccc(Nc2nc(C(N)Cc3ccccc3)cs2)nc1 (configuration not stated)	.	-7	-2	1	.	.	.	.
COc1ccccc1-c1cc(NC=O)c2ncc(-c3cccc(C(F)(F)F)c3)n2c1	.	2	-1	25*	.	.	23*	2
CC(=O)Nc1cc(-c2ccc(CO)cc2)cn2c(-c3cccc(C(F)(F)F)c3)cnc12	.	1	9	19*	.	.	20*	3
O=C(NCc1ccccc1)c1ccc(NC(=O)C2CCCO2)cc1 (configuration not stated)	.	9	6	-5	4	-8	.	.
Cc1ccc(OCC(=O)NC(=S)Nc2cccc(NC(=O)c3ccccc3)c2)cc1	-4	-2	-7	15*	0	-1	17*	7
Cc1cc(C)c2nc(-n3nc(C)cc3N)cc(C)c2c1	-11	-1	-8	15*	-1	-8	2	3
CCCn1nc(C(=O)Nc2cccc(S(=O)(=O)N3CCOCC3)c2)c2ccccc2c1=O	.	-2	13	-1	.	-7	.	.
Cc1nc(SCC(=O)c2cccs2)c2oc3ccccc3c2n1	5	2	6	4	-1	-6	.	.
CC(=O)Nc1cc(-c2ccc(C(=O)NC3CC3)cc2)cn2c(-c3cccc(C(F)(F)F)c3)cnc12	.	1	22	11*	.	.	20*	3
Cn1cnnc1SCC(=O)Nc1ccc2nc(SCc3cccc4ccccc34)sc2c1	-7	-3	10	9.6*	-1	-3	3	3
CC(C)(C)OC(=O)N[C@@H](Cc1ccccc1)c1nnc(SCC(=O)c2ccc(Cl)cc2)o1	-3	-3	-1	35*	-4	0	2	3
O=C(Nc1ccccc1)Nc1sccc1-c1nc2ccccc2s1	.	-8	26	17*	-4	.	5	5
CSCc1ccc(C(=O)NCc2ccc(C)cc2)cc1	0	-9	11	-1	-3	5	.	.
CC(=O)c1ccc(S(=O)(=O)Nc2ccc(C(=O)N(C)CC(=O)Nc3cccc(C)c3C)cc2)cc1	.	-9	1	-2	-4	2	.	.
Cc1cc(Br)cc(Cl)c1OCC(=O)NC(=O)NCc1ccccc1	-9	-9	2	12*	2	4	2	6
NC(CCc1ccccc1)c1csc(Nc2ccc(C(=O)c3ccccc3)cc2)n1 (configuration not stated)	.	1	13	13*	.	.	20*	9
O=C(Nc1ccccc1)Nc1ccc2ccccc2n1	.	5	-3	12*	1	2	1	4
COc1ccc(N=C2S/C(=C\c3ccc(OCC(=O)O)cc3)C(=O)N2CCc2c[nH]c3ccccc23)cc1	3	-6	13	-1	-3	-21	.	.
COc1ccc(C(=O)c2coc3c2C(=O)C(=O)c2ccccc2-3)cc1	.	-1	-3	17*	-4	3	4	6
O=C(c1ccccc1)c1coc2c1C(=O)c1ccccc1C2=O	-19	2	-7	1	-6	-2	.	.
Cc1cc(-n2c(C)cc(C(=O)CSc3nnc4sc5ccccc5n34)c2C)no1	-2	-7	19	0	-1	-5	.	.
CCn1c(SCC(=O)NNC(=O)c2ccc(C)cc2)nnc1C1CC1	.	-2	10	0	-3	-5	.	.
SMILES	TLR4-MyD88 BLA	NOD2-RIPK2 inh	MC4R antag cAMP	MC4R ag barr	beta cell repl	TLR9-MyD88 inh	MC4R barr conf	MOR-DOR barr ag
COc1ccc(CC(=O)OCc2cc3cccc(C)c3[nH]c2=O)cc1	10	-4	9	21*	2	6	8	5
CC(OC(=O)CCN1C(=O)c2cccc([N+](=O)[O-])c2C1=O)C(=O)Nc1cc(Cl)cc(Cl)c1 (configuration not stated)	13	-14	28	0	-1	-4	.	.
COc1cccc(-c2cc(NC=O)c3ncc(-c4ccc(F)c(Cl)c4)n3c2)c1	.	4	8	16*	.	.	10*	6
CCOC(=O)c1ccc(Oc2c(C)oc3cc(OS(C)(=O)=O)ccc3c2=O)cc1	-9	-18	17	0	-4	-11	.	.
CCN(CC(=O)Nc1ccc(NC(C)=O)cc1)C(=O)CCN1C(=O)c2cccc([N+](=O)[O-])c2C1=O	.	-14	5	-2	-2	1	.	.
CC(=O)NC(=S)Nc1ccc(NC(=O)COc2ccc(Cl)cc2Cl)cc1	1	-1	0	31*	-1	8	4	8
COc1cccc(OCC(=O)Nc2ccccc2-c2ccccc2)c1	-4	-8	-7	2	-1	.	.	.
COc1ccc(CCNC(=O)CCN2C(=O)c3ccccc3C2=O)cc1OC	-21	.	.	.	0	.	.	.
CN1OC[C@@H]2CN(Cc3ccccc3)[C@H](c3cccc(-c4ccc(C#N)cc4)c3)C[C@@H]21	.	-6	6	1	.	-6	.	.
O=C(NN=Cc1cc(Cl)ccc1[N+](=O)[O-])c1cccc2ccccc12	.	-3	-1	11*	.	4	4	9
OC(CNCCC1C=Nc2ccccc21)Cn1c2ccc(Cl)cc2c2cc(Cl)ccc21 (configuration not stated)	-2	11	-4	17*	.	-3	5	31*
CC1CCC/C(=N\NC(=O)Nc2ccccc2)C1 (configuration not stated)	9	0	23	-1	1	-1	.	.
Cc1cc(C(=O)COC(=O)CNC(=O)c2ccc(Cl)c(Cl)c2)c(C)n1Cc1ccco1	0	-11	6	12*	1	7	-3	3
COc1cccc(OCC(=O)NN=C2c3ccccc3-c3ccccc32)c1	3	0	-4	65*	3	-4	8	6
COc1ccccc1NC(=O)Nc1nc(C(N)Cc2ccc(C(F)(F)F)cc2)cs1 (configuration not stated)	.	-12	-2	21*	.	.	11*	14
O=C(COC(=O)c1cccnc1Nc1ccccc1F)NCc1ccc2c(c1)OCO2	-4	-9	0	10*	4	0	3	2
